{
  "source": "ChEMBL document CHEMBL2057099",
  "about": "“Synthesis of rocaglamide hydroxamates and related compounds as eukaryotic translation inhibitors: synthetic and biological studies” (J Med Chem, 2012)",
  "key": {"[1]": {"molecular_target": "T1, Eukaryotic initiation factor 4A-I (Homo sapiens, UniProt P60842)", "T1 sequence (P60842 whole entry)": "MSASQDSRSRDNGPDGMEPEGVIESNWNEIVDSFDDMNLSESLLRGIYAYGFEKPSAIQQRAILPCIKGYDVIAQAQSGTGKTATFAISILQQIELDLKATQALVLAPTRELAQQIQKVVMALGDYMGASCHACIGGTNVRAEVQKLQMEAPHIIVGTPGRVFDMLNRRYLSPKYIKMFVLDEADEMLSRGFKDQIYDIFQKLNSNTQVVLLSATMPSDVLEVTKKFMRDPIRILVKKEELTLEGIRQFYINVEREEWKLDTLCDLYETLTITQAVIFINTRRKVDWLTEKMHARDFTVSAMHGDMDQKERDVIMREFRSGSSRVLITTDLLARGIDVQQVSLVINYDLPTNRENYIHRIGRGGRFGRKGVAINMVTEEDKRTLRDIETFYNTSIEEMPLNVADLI", "experiment": "Inhibition of eIF4A1-mediated protein synthesis in human HeLA cells assessed as inhibition of [35S]Met incorporation by scintillation counting", "type": "cell-based", "procedure,_shortened": "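HeLa cells treated with compound or DMSO vehicle. Protein synthesis measured as 35S-Met incorporation, normalised to total protein content and expressed relative to the DMSO control. Values are the average of duplicates with the error of the mean.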"}, "[2]": {"molecular_target": "Eukaryotic initiation factor 4A-I (Oryctolagus cuniculus) (UniProt P29562)", "sequence (P29562 whole entry)": "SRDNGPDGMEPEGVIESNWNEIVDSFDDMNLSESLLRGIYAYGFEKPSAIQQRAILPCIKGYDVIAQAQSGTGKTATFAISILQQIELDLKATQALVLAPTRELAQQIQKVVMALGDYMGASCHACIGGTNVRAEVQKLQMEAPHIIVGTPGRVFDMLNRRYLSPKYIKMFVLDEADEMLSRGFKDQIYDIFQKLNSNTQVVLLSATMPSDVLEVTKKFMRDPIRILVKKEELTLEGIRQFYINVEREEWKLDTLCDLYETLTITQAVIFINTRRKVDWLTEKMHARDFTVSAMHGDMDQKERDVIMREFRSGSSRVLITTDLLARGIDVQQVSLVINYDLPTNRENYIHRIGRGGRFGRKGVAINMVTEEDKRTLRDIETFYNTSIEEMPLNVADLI", "experiment": "Inhibition of eIF4A1-mediated FF/HCV/Ren cap-dependent mRNA translation in rabbit reticulocyte lysate by reporter gene assay"}, "Mus musculus [3]": {"tested_on": "Mus musculus", "experiment": "Hematotoxicity in C57Bl/6 mouse assessed as effect on CD4 T cells at 0.2 mg/kg, ip administered for 5 days measured 2 hrs post last dose by FACS analysis", "type": "organism-based, T-cell", "set-up": "dose 0.2 mg/kg, route intraperitoneal", "conditions": "in vivo"}, "Mus musculus [4]": {"tested_on": "Mus musculus", "experiment": "Hematotoxicity in C57Bl/6 mouse assessed as effect on […] T cells at 0.2 mg/kg, ip administered for 5 days measured 2 hrs post last dose by FACS analysis", "type": "organism-based, T-cell", "set-up": "dose 0.2 mg/kg, route intraperitoneal", "conditions": "in vivo"}, "Mus musculus [5]": {"tested_on": "Mus musculus", "experiment": "Hematotoxicity in C57Bl/6 mouse assessed as effect on Ly-6G myeloid cells at 0.2 mg/kg, ip administered for 5 days measured 2 hrs post last dose by FACS analysis", "type": "organism-based", "set-up": "dose 0.2 mg/kg, route intraperitoneal", "conditions": "in vivo"}, "Mus musculus [6]": {"tested_on": "Mus musculus", "experiment": "Hematotoxicity in C57Bl/6 mouse assessed as effect on B220 pre-B/B cells at 0.2 mg/kg, ip administered for 5 days measured 2 hrs post last dose by FACS analysis", "type": "organism-based", "set-up": "dose 0.2 mg/kg, route intraperitoneal", "conditions": "in vivo"}, "[7]": {"experiment": "Metabolic stability in mouse liver microsomes assessed as compound remaining after 1 hr", "type": "ADME, Microsome", "conditions": "read-out: Stability", "procedure,_shortened": "(§1)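 Incubation with human or murine liver microsomes, read as percent compound remaining after 1 h.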"}, "[8]": {"experiment": "Metabolic stability in human liver microsomes assessed as compound remaining after 1 hr", "type": "ADME, Microsome", "conditions": "read-out: Stability", "procedure,_shortened": "as §1"}, "[9]": {"experiment": "Metabolic stability in human plasma assessed as compound remaining after 3 hrs", "type": "ADME, cell-free", "conditions": "read-out: Stability", "procedure,_shortened": "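Stability in human plasma measured as percent compound remaining after 3 h.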"}, "[10]": {"experiment": "Permeability of the compound by PAMPA assay at pH 7.4", "type": "ADME"}, "[11]": {"experiment": "Plasma protein binding in human after 4 hrs", "type": "ADME, cell-free", "conditions": "read-out: PPB (converted)", "procedure,_shortened": "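Human plasma protein binding measured after 4 h exposure.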"}, "[12]": {"experiment": "Permeability of the compound by PAMPA assay at pH 6.2", "type": "ADME"}, "[13]": {"experiment": "Solubility of the compound at pH 7.4", "type": "physicochemical", "conditions": "buffer", "procedure,_shortened": "(§2)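 Solubility measured at pH 5.0, 6.2 and 7.4.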"}, "[14]": {"experiment": "Permeability of the compound by PAMPA assay at pH 5", "type": "ADME"}, "[15]": {"experiment": "Solubility of the compound at pH 6.2", "type": "physicochemical", "conditions": "buffer", "procedure,_shortened": "as §2"}, "[16]": {"experiment": "Solubility of the compound at pH 5", "type": "physicochemical", "conditions": "buffer", "procedure,_shortened": "as §2"}, "lymphoma": {"tested_on": "lymphoma", "experiment": "Potentiation of doxorubicin antitumor activity against mouse Eu-myc/myr-AKT lymphoma cells xenografted in C57Bl/6 mouse assessed as tumor-free survival at 0.2 mg/kg, ip administered daily for 5 days", "type": "functional, organism-based", "set-up": "dose 0.2 mg/kg", "procedure,_shortened": "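C57Bl/6 mice, 6-8 weeks old, received 10^6 Eμ-myc/(myr)Akt lymphoma cells intravenously. Dosing began when tumours were palpable: test agent 0.2 mg/kg i.p. daily for 5 d in PEG 400/5.2% Tween 80, with doxorubicin 10 mg/kg given once on day 2. n=5 per group. Read-out was tumour-free survival (Kaplan-Meier).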"}, "BJAB": {"tested_on": "BJAB", "experiment": "Cytotoxicity against human BJAB cells after 72 hrs by PI-staining based flow cytometric analysis", "type": "functional, cell-based", "procedure,_shortened": "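BJAB cells exposed 72 h to a concentration series. Viability by propidium iodide staining and flow cytometry, plotted relative to vehicle (DMSO). Mean of three experiments.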"}, "[17]": {"molecular_target": "T1, Eukaryotic initiation factor 4A-I", "experiment": "Inhibition of eIF4A1-mediated protein synthesis in human BJAB cells assessed as inhibition of [35S]Met incorporation after 72 hr by scintillation counting", "type": "cell-based", "procedure,_shortened": "(§3)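 BJAB lymphoma cells exposed to compound for 1 h or 72 h. Protein synthesis measured as 35S-Met incorporation, normalised to total protein content and expressed relative to DMSO vehicle. Duplicates.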"}, "[18]": {"molecular_target": "T1, Eukaryotic initiation factor 4A-I", "experiment": "Inhibition of eIF4A1-mediated protein synthesis in human BJAB cells assessed as inhibition of [35S]Met incorporation after 1 hr by scintillation counting", "type": "cell-based", "procedure,_shortened": "as §3"}, "[19]": {"molecular_target": "T1, Eukaryotic initiation factor 4A-I", "experiment": "Inhibition of recombinant eIF4A1 assessed as depletion of eIF4A1/2 from eIF4F complex at 1 to 10 uM after 1 hr by Western blot analysis", "procedure,_shortened": "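eIF4F complex isolated by m7GTP affinity purification. Eluates resolved on 10% SDS-PAGE, then Western blot for eIF4E and eIF4AI/II.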"}, "[20]": {"molecular_target": "T1, Eukaryotic initiation factor 4A-I", "experiment": "Inhibition of recombinant eIF4A1 assessed as eIF4A1/[32P]mRNA complex formation at 1 to 10 uM after 10 mins by scintillation counting in presence of hippuristanol"}, "[21]": {"molecular_target": "T1, Eukaryotic initiation factor 4A-I", "experiment": "Inhibition of recombinant eIF4A1 assessed as eIF4A1/[32P]mRNA complex formation after 10 mins by scintillation counting", "procedure,_shortened": "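Binding of eIF4AI to radiolabelled RNA. Mean of three experiments with standard error of the mean.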"}},
  "note": "Active and inactive are the calls of the source. No cut-off for these calls is given here.",
  "data": [
    {"molecule": "COc1ccc(C23Oc4cc(OC)cc(OC)c4C2(O)C(O)C(C(=O)NOCCOCCOCCNC(C)=O)C3c2ccccc2)cc1", "note": "(racemic)", "values": [
      {"measurement": "inhibition", "setting": "[1]", "value": "Active"},
      {"measurement": "inhibition", "setting": "[2]", "value": "Active"}
    ]},
    {"molecule": "CONC(=O)[C@H]1[C@@H](O)[C@@]2(O)c3c(OC)cc(OC)cc3O[C@@]2(c2ccc(OC)cc2)[C@@H]1c1ccccc1", "values": [
      {"measurement": "Activity", "setting": "Mus musculus [3]", "value": "Non-toxic"},
      {"measurement": "Activity", "setting": "Mus musculus [4]", "value": "Non-toxic"},
      {"measurement": "Activity", "setting": "Mus musculus [5]", "value": "Non-toxic"},
      {"measurement": "Activity", "setting": "Mus musculus [6]", "value": "Non-toxic"},
      {"measurement": "remaining at 1 h", "setting": "[7]", "value": "> 95", "unit": "%"},
      {"measurement": "remaining at 1 h", "setting": "[8]", "value": "> 95", "unit": "%"},
      {"measurement": "remaining at 3 h", "setting": "[9]", "value": 100, "unit": "%"},
      {"measurement": "permeability", "setting": "[10]", "value": "permeable"},
      {"measurement": "fraction unbound at 4 h", "setting": "[11]", "value": 0.18},
      {"measurement": "permeability", "setting": "[12]", "value": "permeable"},
      {"measurement": "solubility", "setting": "[13]", "value": "> 150", "unit": "mg/mL"},
      {"measurement": "permeability", "setting": "[14]", "value": "permeable"},
      {"measurement": "solubility", "setting": "[15]", "value": "> 150", "unit": "mg/mL"},
      {"measurement": "solubility", "setting": "[16]", "value": "> 150", "unit": "mg/mL"},
      {"measurement": "Activity", "setting": "lymphoma", "value": "Active"},
      {"measurement": "IC50", "setting": "BJAB", "value": 1.5, "unit": "nM"},
      {"measurement": "IC50", "setting": "[17]", "value": 0.5, "unit": "nM"},
      {"measurement": "IC50", "setting": "[18]", "value": 20, "unit": "nM"},
      {"measurement": "inhibition", "setting": "[19]", "value": "Active"},
      {"measurement": "inhibition", "setting": "[20]", "value": "inactive"},
      {"measurement": "inhibition", "setting": "[21]", "value": "Dose-dependent effect"},
      {"measurement": "inhibition", "setting": "[2]", "value": "Active"}
    ]},
    {"molecule": "COc1ccc([C@@]23Oc4cc(OC)cc(OC)c4[C@]2(O)[C@H](O)[C@H](C(=O)c2ccc(CO)o2)[C@H]3c2ccccc2)cc1", "values": [
      {"measurement": "inhibition", "setting": "[2]", "value": "Active"}
    ]},
    {"molecule": "COc1ccc(C23Oc4cc(OC)cc(OC)c4C2(O)C(O)C(C(=O)NOCCO)C3c2ccccc2)cc1", "note": "(racemic)", "values": [
      {"measurement": "inhibition", "setting": "[1]", "value": "Active"},
      {"measurement": "inhibition", "setting": "[2]", "value": "Active"}
    ]},
    {"molecule": "COC(=O)[C@H]1[C@@H](O)[C@@]2(O)c3c(OC)cc(O[C@@H]4O[C@@H]([C@H](O)CO)CO[C@H]4OC)cc3O[C@@]2(c2ccc(OC)cc2)[C@@H]1c1ccccc1", "values": [
      {"measurement": "Activity", "setting": "lymphoma", "value": "Active"},
      {"measurement": "inhibition", "setting": "BJAB", "value": "Active"},
      {"measurement": "inhibition", "setting": "[17]", "value": "Active"},
      {"measurement": "inhibition", "setting": "[18]", "value": "Active"},
      {"measurement": "inhibition", "setting": "[19]", "value": "Active"},
      {"measurement": "inhibition", "setting": "[20]", "value": "inactive"},
      {"measurement": "inhibition", "setting": "[21]", "value": "Dose-dependent effect"}
    ]},
    {"molecule": "COc1ccc(C23Oc4cc(OC)cc(OC)c4C2(O)C(O)C(C(=O)NOCC2CC2)C3c2ccccc2)cc1", "note": "(racemic)", "values": [
      {"measurement": "inhibition", "setting": "[2]", "value": "Active"}
    ]},
    {"molecule": "CONC(=O)[C@@H]1[C@H](O)[C@]2(O)c3c(OC)cc(OC)cc3O[C@]2(c2ccc(OC)cc2)[C@H]1c1ccccc1", "values": [
      {"measurement": "inhibition", "setting": "[2]", "value": "inactive"}
    ]},
    {"molecule": "CONC(=O)C1C(O)C2(O)c3c(OC)cc(OC)cc3OC2(c2ccc(OC)cc2)C1c1ccccc1", "note": "(racemic)", "values": [
      {"measurement": "inhibition", "setting": "[2]", "value": "Active"}
    ]}
  ]
}
